# Measured values: ChEMBL document CHEMBL1145542, “Discovery of a new class of potent, selective, and orally bioavailable CRTH2 (DP2) receptor antagonists for the treatment of allergic inflammatory diseases” (J Med Chem, 2008)
# Legend:
# [1] = biological target: T1, Prostaglandin D2 receptor 2 (Homo sapiens, UniProt Q9Y5Y4); assay: Displacement of [3H]PGD2 from human CRTH2 receptor expressed in CHO cells; format: cell-based
# T1 sequence (Q9Y5Y4 whole entry): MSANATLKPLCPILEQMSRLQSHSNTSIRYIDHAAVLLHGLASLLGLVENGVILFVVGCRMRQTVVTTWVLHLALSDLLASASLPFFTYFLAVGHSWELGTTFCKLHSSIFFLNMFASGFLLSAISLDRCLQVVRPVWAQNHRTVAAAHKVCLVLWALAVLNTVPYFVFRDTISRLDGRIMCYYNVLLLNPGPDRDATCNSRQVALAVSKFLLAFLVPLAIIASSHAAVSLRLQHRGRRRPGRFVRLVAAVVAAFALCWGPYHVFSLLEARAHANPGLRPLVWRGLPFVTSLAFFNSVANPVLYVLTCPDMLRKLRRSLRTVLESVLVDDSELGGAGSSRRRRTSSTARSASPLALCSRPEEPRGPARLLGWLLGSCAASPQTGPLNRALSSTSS
# Procedure, shortened: (§1)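 Scintillation proximity competition assay: 2–5 µg human or mouse CRTH2 membranes (nitrogen-cavitation, differential centrifugation) with WGA-SPA beads and 1.5 nM [3H]PGD2 in 10 mM HEPES/KOH pH 7.4, 10 mM MnCl2, protease inhibitors, 1% Me2SO, 90 min shaking at room temperature. Nonspecific binding with 1 µM PGD2. Ki by Cheng–Prusoff, mean of ≥3 independent experiments.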
# [2] = biological target: T1, Prostaglandin D2 receptor 2; assay: Antagonist activity at human CRTH2 receptor expressed in CHO cell membrane by [35S]GTP-gamma-S binding assay; format: functional, cell membranes
# Procedure, shortened: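 [35S]GTPγS binding at 30 °C on 10 µg human CRTH2 membranes in 20 mM HEPES/KOH pH 7.4, 10 mM MgCl2, 10 µg/mL saponin, 3 µM GDP, 150 mM NaCl, 2% Me2SO. PGD2 preincubation 10 min (antagonist mode: 80 nM PGD2), then 0.15 nM [35S]GTPγS for 30 min. Nonspecific binding with 10 µM GTPγS; stopped by centrifugation, scintillation counting.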
# [3] = Apparent permeability across human Caco-2 cell membrane at 10 uM; format: ADME, cell-based
# Procedure, shortened: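 Caco-2 monolayers grown 21 days on Transwell filters; TEER above 800 ohm·cm² required. 10 µM test compound in HBSS added apically (A to B) or basolaterally (B to A), 2 h at 37 °C. Both compartments sampled, analysed by LC/MS-MS.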
# [4] = Lipophilicity, log D of the compound; format: physicochemical; conditions: octanol/water
# [5] = AUC (0 to last t) in rat at 1 mg/kg, iv; format: ADME, organism-based; design: time 0 - last, dose 1 mg/kg, route intravenous; conditions: plasma
# Procedure, shortened: (§2)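 Male Sprague–Dawley or Janvier rats, three per route, dosed by oral gavage or iv bolus. Serial blood drawn through an indwelling carotid catheter up to 24 h post dose. Plasma pooled by time point, analysed by LC-MS/MS; non-compartmental analysis.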
# [6] = AUC (0 to last t) in rat at 5 mg/kg, po; format: ADME, organism-based; design: time 0 - last, dose 5 mg/kg, route oral; conditions: plasma; procedure, shortened: as §2
# [7] = Oral bioavailability in rat at 5 mg/kg; format: ADME, organism-based; conditions: in vivo; procedure, shortened: as §2
# [8] = Cmax in rat at 1 mg/kg, iv; format: ADME, organism-based; design: dose 1 mg/kg, route intravenous; conditions: in vivo; procedure, shortened: as §2
# [9] = Cmax in rat at 5 mg/kg, po; format: ADME, organism-based; design: dose 5 mg/kg, route oral; conditions: in vivo; procedure, shortened: as §2
# [10] = Tmax in rat at 1 mg/kg, iv; format: ADME, organism-based; design: dose 1 mg/kg, route intravenous; conditions: in vivo; procedure, shortened: as §2
# [11] = Tmax in rat at 5 mg/kg, po; format: ADME, organism-based; design: dose 5 mg/kg, route oral; conditions: in vivo; procedure, shortened: as §2
# [12] = Half life in rat at 1 mg/kg, iv; format: ADME, organism-based; design: dose 1 mg/kg, route intravenous; conditions: in vivo; procedure, shortened: as §2
# [13] = Clearance in rat at 1 mg/kg, iv; format: ADME, organism-based; design: dose 1 mg/kg, route intravenous; conditions: in vivo; procedure, shortened: as §2
# [14] = Volume of distribution at steady state in rat at 1 mg/kg, iv; format: ADME, organism-based; design: dose 1 mg/kg, route intravenous; conditions: in vivo, read-out: Vdss; procedure, shortened: as §2
# [15] = biological target: T2, Prostaglandin D2 receptor 2 (Mus musculus, UniProt Q9Z2J6); assay: Displacement of [3H]PGD2 from mouse CRTH2 receptor expressed in HEK293 cells; format: cell-based; procedure, shortened: as §1
# T2 sequence (Q9Z2J6 whole entry): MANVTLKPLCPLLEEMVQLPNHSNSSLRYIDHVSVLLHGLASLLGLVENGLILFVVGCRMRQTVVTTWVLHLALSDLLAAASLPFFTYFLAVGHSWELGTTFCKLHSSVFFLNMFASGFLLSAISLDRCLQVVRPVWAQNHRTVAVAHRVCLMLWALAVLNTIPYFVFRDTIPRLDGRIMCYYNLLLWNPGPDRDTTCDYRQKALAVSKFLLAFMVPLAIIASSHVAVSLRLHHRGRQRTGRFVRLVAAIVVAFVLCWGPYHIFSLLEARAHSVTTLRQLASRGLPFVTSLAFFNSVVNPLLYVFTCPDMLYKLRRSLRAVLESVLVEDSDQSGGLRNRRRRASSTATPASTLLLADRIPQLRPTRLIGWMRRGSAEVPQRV
# [16] = Intrinsic clearance per mg of protein in human liver microsomes at 3 uM; format: ADME, Microsome
# Procedure, shortened: (§3)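 Rat or human liver microsomes (0.5 mg/mL final) in 0.1 M phosphate pH 7.4 with 3 µM compound (1% DMSO), preincubated at 37 °C, started with 1 mM NADPH. Quenched with cold acetonitrile at 0, 15, 30, 45 min; LC/MS-MS of compound disappearance gives intrinsic clearance.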
# [17] = Intrinsic clearance per mg of protein in rat liver microsomes at 3 uM; format: ADME, Microsome; procedure, shortened: as §3
# [18] = AUC (0 to last t) in Beagle dog at 1 mg/kg, iv; format: ADME, organism-based, Canis lupus familiaris; design: time 0 - last, dose 1 mg/kg, route intravenous; conditions: plasma
# Procedure, shortened: (§4)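 Three male beagle dogs, crossover design; 1 mg/kg given as a solution, iv bolus and oral gavage. Serial blood sampled up to 48 h post dose. Individual plasma samples analysed by LC-MS/MS; PK parameters derived by non-compartmental analysis.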
# [19] = AUC (0 to last t) in Beagle dog at 1 mg/kg, po; format: ADME, organism-based, Canis lupus familiaris; design: time 0 - last, dose 1 mg/kg, route oral; conditions: plasma; procedure, shortened: as §4
# [20] = Oral bioavailability in Beagle dog at 1 mg/kg; format: ADME, organism-based, Canis lupus familiaris; conditions: in vivo; procedure, shortened: as §4
# [21] = Cmax in Beagle dog at 1 mg/kg, iv; format: ADME, organism-based, Canis lupus familiaris; design: dose 1 mg/kg, route intravenous; conditions: in vivo; procedure, shortened: as §4
# [22] = Tmax in Beagle dog at 1 mg/kg, iv; format: ADME, organism-based, Canis lupus familiaris; design: dose 1 mg/kg, route intravenous; conditions: in vivo; procedure, shortened: as §4
# [23] = Half life in rat at 5 mg/kg, po; format: ADME, organism-based; design: dose 5 mg/kg, route oral; conditions: in vivo; procedure, shortened: as §2
# [24] = Half life in Beagle dog at 1 mg/kg, iv; format: ADME, organism-based, Canis lupus familiaris; design: dose 1 mg/kg, route intravenous; conditions: in vivo; procedure, shortened: as §4
# [25] = Clearance in Beagle dog at 1 mg/kg, iv; format: ADME, organism-based, Canis lupus familiaris; design: dose 1 mg/kg, route intravenous; conditions: in vivo; procedure, shortened: as §4
# [26] = Volume of distribution at steady state in Beagle dog at 1 mg/kg, iv; format: ADME, organism-based, Canis lupus familiaris; design: dose 1 mg/kg, route intravenous; conditions: in vivo, read-out: Vdss; procedure, shortened: as §4
# [27] = biological target: T3, Prostaglandin D2 receptor (Homo sapiens, UniProt Q13258); assay: Inhibition of prostaglandin D2 receptor
# T3 sequence (Q13258 whole entry): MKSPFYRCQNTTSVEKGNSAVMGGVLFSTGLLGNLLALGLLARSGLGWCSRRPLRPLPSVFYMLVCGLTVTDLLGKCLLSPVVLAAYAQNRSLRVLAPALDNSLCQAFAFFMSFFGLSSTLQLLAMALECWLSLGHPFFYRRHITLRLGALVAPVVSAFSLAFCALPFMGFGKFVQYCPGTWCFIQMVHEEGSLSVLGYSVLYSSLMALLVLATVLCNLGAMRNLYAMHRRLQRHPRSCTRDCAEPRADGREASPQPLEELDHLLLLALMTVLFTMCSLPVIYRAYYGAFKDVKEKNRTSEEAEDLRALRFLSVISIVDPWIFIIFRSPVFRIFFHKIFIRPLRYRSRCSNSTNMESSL
# [28] = biological target: Prostaglandin E2 receptor EP2 subtype (Homo sapiens, UniProt P43116); assay: Inhibition of prostanoid EP2 receptor
# Prostaglandin E2 receptor EP2 subtype, sequence (P43116 whole entry): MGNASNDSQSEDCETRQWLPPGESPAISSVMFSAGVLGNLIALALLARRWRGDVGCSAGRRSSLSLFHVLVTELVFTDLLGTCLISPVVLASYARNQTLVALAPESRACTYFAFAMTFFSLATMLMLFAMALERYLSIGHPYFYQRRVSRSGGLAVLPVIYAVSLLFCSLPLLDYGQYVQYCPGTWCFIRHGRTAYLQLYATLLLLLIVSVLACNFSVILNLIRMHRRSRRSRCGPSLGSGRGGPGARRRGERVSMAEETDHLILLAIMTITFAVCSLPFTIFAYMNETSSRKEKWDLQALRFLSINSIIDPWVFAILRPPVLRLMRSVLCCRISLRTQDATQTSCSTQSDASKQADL
# [29] = Inhibition of prostanoid EP3 receptor
# [30] = Inhibition of prostanoid EP4 receptor
# [31] = Inhibition of prostanoid FP receptor
# [32] = Cmax in Beagle dog at 1 mg/kg, po; conditions: in vivo
# [33] = Tmax in Beagle dog at 1 mg/kg, po; conditions: in vivo
# [34] = Half life in Beagle dog at 1 mg/kg, po; conditions: in vivo
Structure (SMILES),Ki [1] [nM],IC50 [2] [nM],Papp at 10 µM [3] [×10⁻⁶ cm/s],logD [4],AUC(0-t) [5] [ng·h/mL],AUC(0-t) [6] [ng·h/mL],bioavailability [7] [%],Cmax [8] [ng/mL],Cmax [9] [ng/mL],Tmax [10] [h],Tmax [11] [min],half-life [12] [min],clearance [13] [mL/min/kg],Vd [14] [L/kg],Ki [15] [nM],microsomal CLint at 3 µM [16] [µL/min/mg],microsomal CLint at 3 µM [17] [µL/min/mg],IC50 [27] [µM],IC50 [28] [µM],IC50 [29] [µM],also measured
Cc1noc(-c2ccccc2)c1CN1CC2(CC1=O)C(=O)N(CC(=O)O)c1ccc(Cl)cc12 (stereo not drawn),3.8,19,2.1,-0.3,247,2.01,0.2,1970,6,0,15,6,66.7,0.4,–,–,–,–,–,–,–
O=C(O)CN1C(=O)[C@@]2(CC(=O)N(Cc3ccccc3F)C2=O)c2cc(Cl)ccc21,23,–,2.4,-1,1250,2480,40,1990,297,0,30,60,13.3,0.9,22,15,23,> 30,> 30,> 30,AUC(0-t) [18]: 2020 ng·h/mL; AUC(0-t) [19]: 2350 ng·h/mL; bioavailability [20]: 120%; Cmax [21]: 2570 ng/mL; Tmax [22]: 0 h; half-life [23]: 252 min; half-life [24]: 420 min; clearance [25]: 8.33 mL/min/kg; Vd [26]: 2 L/kg; IC50 [30]: > 30 µM; IC50 [31]: > 30 µM; Cmax [32]: 503 ng/mL; Tmax [33]: 2 h; half-life [34]: 180 min
O=C(O)CN1C(=O)[C@@]2(CC(=O)N(Cc3cccc(Cl)c3)C2=O)c2cc(Cl)ccc21,23,107,–,-0.4,–,–,–,–,–,–,–,–,–,–,33,3,8,> 30,> 30,> 30,IC50 [30]: > 30 µM; IC50 [31]: > 30 µM
